The RNAGym collection of RNA variant scans (doi:10.1126/science.aae0568)
This sample holds only a part of the variants without activity.

B1: tRNA (parent)
chain: GUUCCGUUGGCGUAAUGGUAACGCGUCUCCCUCCUAAGGAGAAGACUGCGGGUUCGAGUCCCGUACGGAACG

Variants of: B1
Assay: yeast fitness relative to wild type (ratio to wild type); higher = fitter; tRNA-Arg(CCU), competitive growth, 37 C, YPD
Procedure, shortened: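 Variants of the tRNA-Arg(CCU) gene, chemically synthesised with a 3% per-site mutation rate at 69 sites, were placed at the native genomic locus in Saccharomyces cerevisiae. The pooled strains were competed in YPD at 37°C for 24 hours in six parallel replicates. Gene amplicons from the start population and from each end population were read by 100-nucleotide paired-end sequencing. Darwinian fitness relative to wild type came from changes in genotype frequencies; genotypes needed ≥ 100 starting reads, and estimates < 0.5 were set to 0.5.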

Variant | yeast fitness
GUUCCGUUGGCGUAAUGGUAACGCGUCUUCAUCCUAAGGAGAAGAUUGCGGGUUCGAGUCCCGUACGGAACG [C29U C31A C46U] | 0.552
GUUCCGUUGGCGUAAUGGUAACGCGUCUUCCUCCUAAGGAGAAGCCUGCGGGCUUCAGUCACGUAUGGAACG [C29U A45C U53C C55U G56C C61A C66U] | ≤ 0.5
GUUCCGUUGGCGUAAUGGUAACGCGUCUUCCUACUAACGAGAAGACUGCGGGUUCGAGUCCCGUACGGAACG [C29U C33A G38C] | 0.638
GUUCCGUUGGCGUAAUGGUAACGCGUCUUCCUACUAAAGAGAAGACUGCGGGUUCGAGUCCCGUACGGAACG [C29U C33A G38A] | ≤ 0.5
GUUCCGUUGGCGUAAUGGUAACGCGUCUUCCUCCUAGGGAGAAGACUCCGGGUUCGAGUCCCGUACCGAACG [C29U A37G G48C G67C] | ≤ 0.5
GUUCCGUUGGCGUAAUGGUAACGCGUCUUUCUCCUAAGGAGAAGACUGCGGGUUCGAGUCCCAUACGGAACG [C29U C30U G63A] | 0.514
GUUCCGUUGGCGUAAUGGUAACGCGUCUGCCUCCCAAGGAGAAGACUGCGGGUUCAAGUCCGGUACGGAACG [C29G U35C G56A C62G] | ≤ 0.5
GUUCCGUUGGCGUAAUGGUAACGCGUCUUCCUCCUAAGGAGAGGACUGCGGGUUCGAGUCCCGUAUGGAACG [C29U A43G C66U] | 0.598
GUUCCGUUGGCGUAAUGGUAACGCGUCUUCGUCCUAAAGAGAAGACUGCGAGUUCGACUCCCGUACGGAACG [C29U C31G G38A G51A G58C] | ≤ 0.5
GUUCCGUUGGCGUAAUGGUAACGCGUCUGCCUCCUAAGGAGAAGACUGCGGGUUCGAGUCCCGCACGGAACG [C29G U64C] | 0.688
GUUCCGUUGGCGUAAUGGUAACGCGUCUGCCUCCUAAGGAGAAGACUGCGGGUUCGAGUCCCGGACGGAACG [C29G U64G] | 0.635
GUUCCGUUGGCGUAAUGGUAACGCGUCUUCUUCCUAAGGAGAAGACUGCGGGUGCGAGUCCCGUACGAAACG [C29U C31U U54G G68A] | ≤ 0.5
GUUCCGUUGGCGUAAUGGUAACGCGUCUUCUUCCUAAGGAGAAGACUGCGGGUGCGAGUCCCGUACGCAACG [C29U C31U U54G G68C] | ≤ 0.5
GUUCCGUUGGCGUAAUGGUAACGCGUCUUCCUCCUAAGGUGAAGACUGCGGGUUCCAGUCCCGUACGGAACG [C29U A40U G56C] | 0.552
GUUCCGUUGGCGUAAUGGUAACGCGUCUUCCUCCUAGGGAGAAGACUGCGGGUUCGAGUCGCGUACGGUACG [C29U A37G C61G A69U] | ≤ 0.5
GUUCCGUUGGCGUAAUGGUAACGCGUCUUACUCCUAUGGAGAAGACUGCGGGUUCGCGUCCCGUACGGAACG [C29U C30A A37U A57C] | ≤ 0.5
GUUCCGUUGGCGUAAUGGUAACGCGUCUUCCUCCUAAGGAGAAGACUGCGGGUUCGCGUCCCGUACGGAACG [C29U A57C] | 0.611
GUUCCGUUGGCGUAAUGGUAACGCGUCUUCCUCCUAAGGAGAGAAAUGCGGGUUCGAGUCCCGUACGGAACG [C29U A43G G44A C46A] | 0.609
GUUCCGUUGGCGUAAUGGUAACGCGUCUGCCUCCGAAGGAGGAGACUGCGGGUUCGAGUCUCGUACGGAACG [C29G U35G A42G C61U] | ≤ 0.5

Variant | yeast fitness
GUUCCGUUGGCGUAAUGGUAACGCGUCUUCCUCCUAAGGAGAUGAAUGCGGGUUCGAGUCGCGUACGAAACG [C29U A43U C46A C61G G68A] | 0.567
GUUCCGUUGGCGUAAUGGUAACGCGUCUUCCUAUUAAGGAGAAGAGUGCGGGUUCGAGUCCCGUACGGAACG [C29U C33A C34U C46G] | ≤ 0.5
GUUCCGUUGGCGUAAUGGUAACGCGUCUUCCUCCUUAGGAGAAGACUGCGGGUUCGAGUCUCGUACGGAACG [C29U A36U C61U] | ≤ 0.5
GUUCCGUUGGCGUAAUGGUAACGCGUCUUCUUCCUAAGGACAAGACUGCGGGUUCGAGUCCCGUACGGAACG [C29U C31U G41C] | ≤ 0.5
GUUCCGUUGGCGUAAUGGUAACGCGUCUUCUUCCUAAGGAGAAGACUGCGGGUUCGAGUCCCGUAUGGAACG [C29U C31U C66U] | 0.591
GUUCCGUUGGCGUAAUGGUAACGCGUCUUCCUCCUACGGAGAAGACUGCGGGUUCGAGUCCCGUACGGAACG [C29U A37C] | 0.894
GUUCCGUUGGCGUAAUGGUAACGCGUCUUUCUCCUAAGGAGAUGACUGCGGGUUCGAGUCCCGUUCGGAACG [C29U C30U A43U A65U] | 0.588
GUUCCGUUGGCGUAAUGGUAACGCGUCUUCCUCCUAAGGAGAGGACUGCGGGGUCGAGUCCCAUACGGAACG [C29U A43G U53G G63A] | ≤ 0.5
GUUCCGUUGGCGUAAUGGUAACGCGUCUUCCUACUAAAGAGAAGACUGCGGGUUCGACUCCCGUUCGGAACG [C29U C33A G38A G58C A65U] | ≤ 0.5
GUUCCGUUGGCGUAAUGGUAACGCGUCUGCCUCCUAAGGAGAAGACUGCGGGGUCGAGUCCCGUACGGAACG [C29G U53G] | ≤ 0.5
GUUCCGUUGGCGUAAUGGUAACGCGUCUUCCUCCUAAGGAGAAGCCUGCGGGUAAGAGUCCCGUACGGAACG [C29U A45C U54A C55A] | ≤ 0.5
GUUCCGUUGGCGUAAUGGUAACGCGUCUUCCUCCUAAGGAGAAGCCUGCGGGUUCGAGUACCGUACGGAACG [C29U A45C C60A] | 0.598
GUUCCGUUGGCGUAAUGGUAACGCGUCUUCAUCCUAAGGAGAAGACUGCGGGUUCGAGUCCCGUAGUGAACG [C29U C31A C66G G67U] | ≤ 0.5
GUUCCGUUGGCGUAAUGGUAACGCGUCUUUCUCCUAAGGAGAAGACUGCGGGUUCGAGUCCCGUGCGGAACG [C29U C30U A65G] | 0.704
GUUCCGUUGGCGUAAUGGUAACGCGUCUUCCUCCUAAGGAGAUGACUGCGGGUUCGAGUCCCGUACGGAACG [C29U A43U] | 1.04
GUUCCGUUGGCGUAAUGGUAACGCGUCUUCCUCCUAAGGAGACGACUGCGGGUUCGAGUCCCGUACGGAACG [C29U A43C] | 0.948
GUUCCGUUGGCGUAAUGGUAACGCGUCUGCCUCCUAAGGAGAAGACAACGGGUUCGAGUCCCGUACGGAACG [C29G U47A G48A] | 0.553
GUUCCGUUGGCGUAAUGGUAACGCGUCUUCUUCCUAAGGAGAAGACUGCGGGUGCGAGUCCCGUCCAGAACG [C29U C31U U54G A65C G67A] | 0.549
